Published values gathered from unrelated publications.
Protocols differ between the studies behind these lines.
BCHE: Cholinesterase (BCHE, Equus caballus, UniProt P81908)
MAP2K3: Dual specificity mitogen-activated protein kinase kinase 3 (MAP2K3, Homo sapiens, UniProt P46734)

Compound	target	read-out	action	technique	concentration	measurement	result
COc1cc2c(cc1OC)C(=O)N(CC1CCNCC1)C2	BCHE	enzyme activity	inhibitor	Ellman	1 µM	inhibition	6.8%
COc1ncccc1-c1cnn2ccc(N3CCN(C(=O)OC(C)C)CC3)nc12	MAP2K3	binding		competition with immobilised ligand	1 µM	remaining binding	80%
Cc1nn(C)cc1-c1nc2c(N3CCN(Cc4ccc(Cl)cc4)CC3)c(Cl)cnc2[nH]1	MAP2K3	binding		competition with immobilised ligand	1 µM	remaining binding	100%
O=c1ccc2ccc3occc3c2o1	Aldehyde dehydrogenase, dimeric NADP-preferring (ALDH3A1, Homo sapiens, UniProt P30838)	enzyme activity	inhibitor	absorbance	10 µM	activity vs control	28.3%
C[C@]12CC[C@@H]3c4ccc(OC(=O)N(CCCl)CCCl)cc4CC[C@H]3[C@@H]1CC[C@@H]2OP(=O)(O)O	Tyrosine-protein phosphatase non-receptor type 11 (PTPN11, Homo sapiens, UniProt Q06124)	binding		SPR		koff	0.02 s⁻¹
C#Cc1n[nH]c2c(-c3cn([C@@H](C)c4ccccn4)c(=O)[nH]c3=O)cc(F)cc12	Serine/threonine-protein kinase Nek2 (NEK2, Homo sapiens, UniProt P51955)	enzyme activity	inhibitor		0.1 µM	inhibition	12%
COc1cc2c(cc1OC)C(=O)N(CC1CCN(Cc3ccccc3)CC1)C2	BCHE	enzyme activity	inhibitor	Ellman	1 µM	inhibition	-4.8%
Nc1ncc(-c2nc(N3CCOCC3)nc(N3CCOCC3)n2)c(C(F)F)n1	Mitogen-activated protein kinase kinase kinase 6 (MAP3K6, Homo sapiens, UniProt O95382)	binding		competition with immobilised ligand	10 µM	remaining binding	76%
COc1cc2c(cc1OC)C(=O)N(CC1CCN(Cc3cccc(C#N)c3)CC1)C2	BCHE	enzyme activity	inhibitor	Ellman	1 µM	inhibition	15.6%
Cn1cc(-c2cc(F)cc(N3CCn4c(cc5c4CCCC5)C3=O)c2CO)cc(Nc2ccc(N3CCN(C4COC4)CC3)cn2)c1=O	SRSF protein kinase 2 (SRPK2, Homo sapiens, UniProt P78362)	enzyme activity	inhibitor		0.1 µM	inhibition	3%
COc1cccc(CN2CCC(CN3Cc4cc(OC)c(OC)cc4C3=O)CC2)n1	BCHE	enzyme activity	inhibitor	Ellman	1 µM	inhibition	-2%
CCN(CC)CCCC[C@H](NC(=O)[C@H](CC(C)C)NC(=O)[C@H](C)NC(=O)[C@H](Cc1ccccc1)NC(=O)c1ccc(C(C)(C)C)cc1)C(=O)N[C@@H](CO)C(=O)OC	Peregrin, bromodomain (BRPF1, Homo sapiens, UniProt P55201)	thermal stability		DSF	25 µM	ΔTm	0.47 °C
